Test results published in ChEMBL document CHEMBL1131232, “New azole antifungals. 3. Synthesis and antifungal activity of 3-substituted-4(3H)-quinazolinones” (J Med Chem, 1998).
≈ marks a conversion by molar mass, not a printed value.

How the values were obtained:
[1] = In vitro antifungal activity against 6 filamentous fungi; format: functional
Procedure, shortened: (§1)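 Agar dilution on Kimmig's agar with 0.5% glycerol, using ATCC strains or clinical isolates. Drug stocks were 800 μg/mL in 50% ethanol, tested as 2-fold dilutions from 80 to 0.03 μg/mL. Inocula were 10⁵ cfu/mL. […] Geometric means took >80 as 160 and ≤0.03 as 0.03.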

Mus musculus [2] = assay: In vivo antifungal activity against murine candidosis model after peroral administration with 0.5 mg/kg at various time intervals. (percent protection for 100% mortality with fluconazole-treated group.); format: functional; settings: route oral
Procedure, shortened: (§2)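 Groups of 10 male mice were infected iv with 0.2 mL of C. albicans at 2 to 8×10^7 cfu/mL. Drug was given orally as a suspension in 1% Tween + 0.2% carboxymethylcellulose at 1, 4 and 24 h post-infection; controls got vehicle only. Survival was scored on days 3, 5, 7 and 9. Read-out was % survival on the day all untreated controls died, or on the day all mice given fluconazole at the same dose died.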

Mus musculus [3] = assay: (§3) In vivo antifungal activity against murine candidosis model after peroral administration with 0.5 mg/kg at various time intervals. (percent protection for 100% mortality with untreated group); format: functional; settings: route oral; procedure, shortened: as §2
[4] = In vitro for antifungal activity against 10 yeasts; format: functional; procedure, shortened: as §1
[5] = Half-life in rats after iv administration; format: ADME, organism-based; settings: rat, in vivo
Candida albicans [6] = assay: The compound was tested in vitro for antifungal activity against Candida albicans.; format: functional; procedure, shortened: as §1
Candida albicans [7] = assay: In vivo antifungal activity against murine candidosis model after peroral administration with 1 mg/kg at various time intervals. (percent protection for 100% mortality with fluconazole-treated group.); format: functional; settings: route oral; procedure, shortened: as §2
Candida albicans [8] = assay: In vivo antifungal activity against murine candidosis model after peroral administration with 1 mg/kg at various time intervals. (percent protection for 100% mortality with untreated group); format: functional; settings: route oral; procedure, shortened: as §2
Mus musculus [9] = assay: In vivo antifungal activity against murine candidosis model after peroral administration with 0.5 mg/Kg at various time intervals. (percent protection for 100% mortality with untreated group); format: functional; procedure, shortened: as §2
Mus musculus [10] = assay: In vivo antifungal activity against murine candidosis model after peroral administration with 0.5 mg/Kg at various time intervals. (percent protection for 100% mortality with fluconazole-treated group.); format: functional; procedure, shortened: as §2
Mus musculus [11] = assay: In vivo antifungal activity against murine candidosis model after peroral administration with 1 mg/Kg at various time intervals. (percent protection for 100% mortality with untreated group); format: functional; procedure, shortened: as §2
Candida albicans [12] = assay: as §3; format: functional; settings: route oral; procedure, shortened: as §2
Mus musculus [13] = assay: The compound was tested in vivo for anti-candida activity in mice model 1 (dose :0.5 mg/kg,fluconazole-treated group); format: functional
Mus musculus [14] = assay: The compound was tested in vivo for anti-candida activity in mice model 1(dose: 0.5 mg/kg, untreated group).; format: functional
Mus musculus [15] = assay: The compound was tested in vivo for anti-candida activity in mice model 2(dose: 5 mg/kg, untreated group).; format: functional
Mus musculus [16] = assay: The compound was tested in vivo for anti-candida activity in mice model 2(dose :5 mg/kg,fluconazole-treated group); format: functional
Oryctolagus cuniculus [17] = assay: In vivo antifungal activity against systemic candidosis in rabbit lung at a dose of 12.5 mg/kg, qd, po.; format: functional
Procedure, shortened: (§4)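 Groups of 10 male New Zealand rabbits were infected iv with C. albicans (1.2×10^7 cfu/kg). Drug was given orally as a suspension in 1% Tween 80 + 0.2% carboxymethylcellulose 4 h post-infection, then qd for 6 more days; controls got vehicle. On day 7, kidney or lung was homogenized in saline and plated on Sabouraud agar (37 °C, 7 days). Read-out was log cfu/g wet tissue.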

Oryctolagus cuniculus [18] = assay: In vivo antifungal activity against systemic candidosis in rabbit lung at a dose of 2.5 mg/kg, qd, po.; format: functional
Procedure, shortened: (§5)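 Male New Zealand rabbits, 10 per group, were infected iv with C. albicans at 1.2×10^7 cfu/kg. Oral dosing in 1% Tween 80 + 0.2% CMC began 4 h post-infection and continued qd for 6 more days; controls received vehicle. On day 7, kidney and lung homogenates in saline (1 mL/g) were plated on Sabouraud agar (37 °C, 7 days); read-out was log cfu/g wet tissue.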

Oryctolagus cuniculus [19] = assay: In vivo antifungal activity against systemic candidosis in rabbit lung at a dose of 0.5 mg/kg, qd, po.; format: functional; procedure, shortened: as §5
Oryctolagus cuniculus [20] = assay: In vivo antifungal activity against systemic candidosis in rabbit kidney at a dose of 0.5 mg/kg, qd, po.; format: functional; procedure, shortened: as §5
Oryctolagus cuniculus [21] = assay: In vivo antifungal activity against systemic candidosis in rabbit kidney at a dose of 12.5 mg/kg, qd, po.; format: functional; procedure, shortened: as §4
Oryctolagus cuniculus [22] = assay: In vivo antifungal activity against systemic candidosis in rabbit kidney at a dose of 2.5 mg/kg, qd, po.; format: functional; procedure, shortened: as §5
Rattus norvegicus [23] = assay: In vivo activity against disseminated aspergillosis (liver) in immunocompromized rat model at a dose of 1 mg/kg, bid, po; format: functional
Procedure, shortened: (§6)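 Male Sprague–Dawley rats, 10 per group, were immunosuppressed with dexamethasone 21-acetate 1 mg/kg/day po from 4 days before iv infection. Oral dosing in 1% Tween 80 + 0.2% CMC was given 1 and 8 h post-infection, then bid for 6 more days. Vehicle controls were dosed po bid. On day 7, liver homogenate was plated on Sabouraud agar (37 °C, 7 days) and log cfu/g recorded.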

Rattus norvegicus [24] = assay: In vivo activity against disseminated aspergillosis (liver) in immunocompromized rat model at a dose of 25 mg/kg, bid, po; format: functional; procedure, shortened: as §6
Rattus norvegicus [25] = assay: In vivo activity against disseminated aspergillosis (liver) in immunocompromized rat model at a dose of 5 mg/kg, bid, po; format: functional; procedure, shortened: as §6
Rattus norvegicus [26] = assay: In vivo activity against disseminated aspergillosis (liver) in immunocompromized rat model at a dose of 50 mg/kg, bid, po; format: functional; procedure, shortened: as §6
Candida albicans [27] = assay: Tested in vivo for anti-candida activity in mice model 1 (dose:0.5 mg/kg, fluconazole-treated group); format: functional
Mus musculus [28] = assay: The compound was tested in vivo for anti-candida activity in mice model 1(dose: 1 mg/kg,fluconazole-treated group); format: functional
Mus musculus [29] = assay: The compound was tested in vivo for anti-candida activity in mice model 1(dose: 1 mg/kg, untreated group).; format: functional
Candida albicans [30] = assay: Tested in vivo for anti-candida activity in mice model 1 (dose: 0.5 mg/kg, untreated group).; format: functional

Which MIC ([1]; read-out: MIC) does the source give for `CCC(CC)n1ncn(-c2ccc(N3CCN(c4ccc5c(=O)n([C@H](C)[C@](O)(Cn6cncn6)c6ccc(F)cc6F)cnc5c4)CC3)cc2)c1=O` here?
The MIC was > 80 mg/L.

What about the Protection (Mus musculus [2]) of the same compound?
The Protection was 0%.

What about the Protection (Mus musculus [3]) of the same compound?
Its Protection is 20%.

And the MIC ([4]; read-out: MIC)?
The MIC was 2.3 mg/L (≈ 3.24 µM).

With `C[C@@H](n1cnc2cc(F)ccc2c1=O)[C@](O)(Cn1cncn1)c1ccc(F)cc1F` as the compound, how does the half-life [5] read?
Its half-life is 1.4 h.

And the MIC (Candida albicans [6])?
Its MIC is < 0.03 mg/L.

What about the MIC ([1]; read-out: MIC) of the same compound?
The MIC was 2.5 mg/L (≈ 6.02 µM).

And the Protection (Candida albicans [7])?
Its Protection is 0%.

And the Protection (Candida albicans [8])?
Its Protection is 0%.

And the Protection (Mus musculus [9])?
The Protection was 0%.

And the MIC ([4]; read-out: MIC)?
The MIC was 0.9 mg/L (≈ 2.17 µM).

With `C[C@@H](n1cnc2cc(Br)ccc2c1=O)[C@](O)(Cn1cncn1)c1ccc(F)cc1F` as the compound, how does the MIC (Candida albicans [6]) read?
Its MIC is < 0.03 mg/L.

And the MIC ([1]; read-out: MIC)?
Its MIC is 0.8 mg/L (≈ 1.68 µM).

And the Protection (Candida albicans [7])?
The Protection was 0%.

What about the Protection (Candida albicans [8]) of the same compound?
The Protection was 30%.

And the Protection (Mus musculus [10])?
Its Protection is 0%.

What about the MIC ([4]; read-out: MIC) of the same compound?
The MIC was 0.4 mg/L (≈ 0.84 µM).

With `C[C@@H](n1cnc2cc(N(C)C)ccc2c1=O)[C@](O)(Cn1cncn1)c1ccc(F)cc1F` as the compound, how does the MIC ([1]; read-out: MIC) read?
Its MIC is 71 mg/L (≈ 161 µM).

What about the Protection (Candida albicans [7]) of the same compound?
Its Protection is 0%.

And the Protection (Mus musculus [11])?
Its Protection is 0%.

And the MIC ([4]; read-out: MIC)?
The MIC was 1.3 mg/L (≈ 2.95 µM).

For `C[C@@H](n1cnc2cc(Cl)ccc2c1=O)[C@](O)(Cn1cncn1)c1ccc(F)cc1F` (stereo in doubt; 20) [ALBACONAZOLE], which half-life [5] is on record?
The half-life was 2.9 h.

What about the MIC (Candida albicans [6]) of the same compound?
Its MIC is < 0.03 mg/L.

And the MIC [1]?
The MIC was 0.7 mg/L (≈ 1.62 µM).

What about the Protection (Candida albicans [7]) of the same compound?
The Protection was 0%.

What about the Protection (Candida albicans [8]) of the same compound?
Its Protection is 0%.

What about the Protection (Candida albicans [12]) of the same compound?
Its Protection is 0%.

And the Protection (Mus musculus [13])?
The Protection was 0%.

What about the Protection (Mus musculus [14]) of the same compound?
Its Protection is 0%.

And the Protection (Mus musculus [15])?
Its Protection is 90%.

And the Protection (Mus musculus [16])?
Its Protection is 0%.

And the Log cfu/g (Oryctolagus cuniculus [17])?
Its Log cfu/g is 0.

What about the Log cfu/g (Oryctolagus cuniculus [18]) of the same compound?
Its Log cfu/g is 0.12.

What about the Log cfu/g (Oryctolagus cuniculus [19]) of the same compound?
Its Log cfu/g is 0.39.

What about the Log cfu/g (Oryctolagus cuniculus [20]) of the same compound?
Its Log cfu/g is 0.68.

What about the Log cfu/g (Oryctolagus cuniculus [21]) of the same compound?
Its Log cfu/g is 0.35.

What about the Log cfu/g (Oryctolagus cuniculus [22]) of the same compound?
Its Log cfu/g is 0.3.

What about the Log cfu/g (Rattus norvegicus [23]) of the same compound?
The Log cfu/g was 1.59.

And the Log cfu/g (Rattus norvegicus [24])?
The Log cfu/g was 0.48.

What about the Log cfu/g (Rattus norvegicus [25]) of the same compound?
Its Log cfu/g is 1.22.

And the Log cfu/g (Rattus norvegicus [26])?
Its Log cfu/g is 0.

What about the MIC [4] of the same compound?
Its MIC is 0.3 mg/L (≈ 0.695 µM).

With `C[C@@H](c1ncncc1F)[C@](O)(Cn1cncn1)c1ccc(F)cc1F` [VORICONAZOLE] as the compound, how does the MIC ([1]; read-out: MIC) read?
Its MIC is 0.5 mg/L (≈ 1.43 µM).

And the Protection (Candida albicans [27])?
Its Protection is 0%.

What about the Protection (Mus musculus [28]) of the same compound?
Its Protection is 0%.

What about the Protection (Mus musculus [29]) of the same compound?
Its Protection is 20%.

What about the Protection (Candida albicans [30]) of the same compound?
Its Protection is 0%.

What about the MIC ([4]; read-out: MIC) of the same compound?
The MIC was 0.6 mg/L (≈ 1.72 µM).
